Active and inactive are the calls of the source. The calls are words filed in the database; no cut-off is given here.
Legend:
Type in all cases: functional, cell-based
HL-60 [1] = experiment: Inhibition of human promyelocytic leukemic cell (HL-60) trypan blue exclusion assay
Method in brief: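 HL-60 growth inhibition by trypan blue exclusion, five or six concentrations per nucleoside, in duplicate. Median inhibitory concentration (IC50) derived.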

H9 [2] = experiment: Anti-HIV activity in H9 cell line; Not active; settings: Homo sapiens
HL-60 [3] = experiment: Inhibition of human promyelocytic leukemic cell (HL-60) by […]-microculture tetrazolium assay
Method in brief: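 HL-60 cells exposed 4 days to five or six concentrations of each nucleoside, in duplicate. Then PMS-XTT mixture (0.075 mM PMS with 1 mg/mL XTT) added for 6 h at 37 °C. Absorbance at 450 and 630 nm. Median inhibitory concentration (IC50) derived.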

H9 [4] = experiment: Compound was tested for anti-HIV activity in H9 cell line; Active; settings: Homo sapiens
MT4 = experiment: Compound was tested for anti-HIV activity in MT-4 cell line; Not active; settings: Homo sapiens
H9 [5] = experiment: Compound was tested for anti-HIV activity in H9 cell line; Not active; settings: Homo sapiens

| IC50 (HL-60 [1]) [µM] | IC50 (HL-60 [3]) [µM] | Structure (SMILES) | Activity (H9 [2]) | Activity (H9 [4]) | Activity (MT4) | Activity (H9 [5]) |
| --- | --- | --- | --- | --- | --- | --- |
| > 1000 | > 1000 | Cc1cn([C@@H]2O[C@H](CO)[C@@H](O)[C@@H]2O)c(=O)[nH]c1=O | inactive | – | – | – |
| > 1000 | > 1000 | Cc1cn2c(nc1=O)O[C@@H]1C[C@H]2O[C@@H]1COS(C)(=O)=O | inactive | – | – | – |
| > 1000 | > 1000 | Cc1cn(C2CC(F)C(COS(C)(=O)=O)O2)c(=O)[nH]c1=O (centres undefined) | inactive | – | – | – |
| > 1000 | > 1000 | Cc1cn([C@@H]2O[C@H](CO)[C@@H](N=[N+]=[N-])[C@H]2F)c(=O)[nH]c1=O | inactive | – | – | – |
| > 1000 | > 1000 | Cc1cn([C@@H]2O[C@H](CO)C[C@H]2F)c(=O)nc1N | inactive | – | – | – |
| > 1000 | > 1000 | Cc1cn([C@@H]2O[C@H](COC(c3ccccc3)(c3ccccc3)c3ccccc3)C[C@H]2F)c(=O)[nH]c1=O | inactive | – | – | – |
| > 1000 | > 1000 | Cc1cn([C@@H]2O[C@H](COC(c3ccccc3)(c3ccccc3)c3ccccc3)[C@@H](OS(C)(=O)=O)[C@H]2OS(C)(=O)=O)c(=O)[nH]c1=O | inactive | – | – | – |
| > 1000 | > 1000 | Cc1cn(C2OC(COC(c3ccccc3)(c3ccccc3)c3ccccc3)C(F)C2N=[N+]=[N-])c(=O)[nH]c1=O (centres undefined) | inactive | – | – | – |
| > 1000 | > 1000 | Cc1cn([C@@H]2O[C@H](COC(=O)c3ccccc3)[C@@H](OS(C)(=O)=O)[C@@H]2F)c(=O)[nH]c1=O | inactive | – | – | – |
| > 1000 | > 1000 | Cc1cn2c(nc1=O)O[C@H]1[C@H](O)[C@@H](COC(c3ccccc3)(c3ccccc3)c3ccccc3)O[C@H]12 | inactive | – | – | – |
| > 1000 | > 1000 | Cc1cn2c(nc1=O)O[C@@H]1[C@H](F)[C@H]2O[C@@H]1COC(c1ccccc1)(c1ccccc1)c1ccccc1 | inactive | – | – | – |
| > 1000 | > 1000 | Cc1cn([C@@H]2O[C@H](CO)[C@@H](F)[C@H]2F)c(=O)[nH]c1=O | inactive | – | – | – |
| > 1000 | > 1000 | Cc1cn([C@@H]2O[C@H](COC(c3ccccc3)(c3ccccc3)c3ccccc3)[C@@H]3O[C@@H]32)c(=O)[nH]c1=O | inactive | – | – | – |
| > 1000 | > 1000 | Cc1cn(C2OC(COC(c3ccccc3)(c3ccccc3)c3ccccc3)C(N=[N+]=[N-])C2F)c(=O)[nH]c1=O (centres undefined) | inactive | – | – | – |
| > 1000 | > 1000 | Cc1cn(C2OC(COC(=O)c3ccccc3)C(F)C2F)c(=O)[nH]c1=O (centres undefined) | inactive | – | – | – |
| > 1000 | > 1000 | Cc1cn(C2OC(COC(c3ccccc3)(c3ccccc3)c3ccccc3)CC2F)c(=O)nc1N (centres undefined) | inactive | – | – | – |
| > 1000 | > 1000 | Cc1cn(C2OC(COC(c3ccccc3)(c3ccccc3)c3ccccc3)C(F)C2F)c(=O)[nH]c1=O (centres undefined) | inactive | – | – | – |
| > 1000 | > 1000 | Cc1cn(C2OC(COC(c3ccccc3)(c3ccccc3)c3ccccc3)CC2O)c(=O)[nH]c1=O (centres undefined) | inactive | – | – | – |
| > 1000 | > 1000 | Cc1cn([C@@H]2O[C@H](CO)[C@@H](O)[C@@H]2F)c(=O)[nH]c1=O [5-METHYL-2'-FLUOROARAURACIL] | inactive | – | – | – |

Further lines, the compound ahead of its results:

| Structure (SMILES) | IC50 (HL-60 [1]) [µM] | IC50 (HL-60 [3]) [µM] | Activity (H9 [2]) | Activity (H9 [4]) | Activity (MT4) | Activity (H9 [5]) |
| --- | --- | --- | --- | --- | --- | --- |
| Cc1cn([C@H]2C[C@H](F)[C@@H](CO)O2)c(=O)[nH]c1=O | – | – | – | Active | – | – |
| Cc1cn([C@@H]2O[C@H](CO)[C@@H](N=[N+]=[N-])[C@@H]2F)c(=O)[nH]c1=O | – | – | inactive | – | inactive | – |
| Cc1cn2c(nc1=O)OC1CC(COC(c3ccccc3)(c3ccccc3)c3ccccc3)OC12 (centres undefined) | > 1000 | > 1000 | inactive | – | – | – |
| Cc1cn([C@@H]2O[C@H](COC(=O)c3ccccc3)[C@@H](O)[C@@H]2F)c(=O)[nH]c1=O | > 1000 | > 1000 | inactive | – | – | – |
| Cc1cn2c(nc1=O)O[C@@H]1C[C@H]2O[C@@H]1CO | > 1000 | > 1000 | inactive | – | – | – |
| Cc1cn(C2OC(COC(c3ccccc3)(c3ccccc3)c3ccccc3)C(N=[N+]=[N-])C2O)c(=O)[nH]c1=O (centres undefined) | > 1000 | > 1000 | inactive | – | – | – |
| Cc1cn([C@H]2C[C@H](OS(C)(=O)=O)[C@@H](COS(C)(=O)=O)O2)c(=O)[nH]c1=O | > 1000 | > 1000 | inactive | – | – | – |
| Cc1cn(C2OC(CO)C(F)C2F)c(=O)nc1N (centres undefined) | 123 | 234 | inactive | – | – | – |
| Cc1cn(C2OC(CO)C[C@@H]2F)c(=O)[nH]c1=O (some centres undefined) | > 1000 | > 1000 | inactive | – | – | – |
| Cc1cn2c(nc1=O)O[C@H]1[C@H](OC(=S)n3ccnc3)[C@@H](COC(c3ccccc3)(c3ccccc3)c3ccccc3)O[C@H]12 | > 1000 | > 1000 | inactive | – | – | – |
| Cc1cn([C@@H]2O[C@H](CO)[C@@H](F)[C@@H]2F)c(=O)[nH]c1=O | > 1000 | > 1000 | inactive | – | – | – |
| Cc1cn(C2OC(COC(c3ccccc3)(c3ccccc3)c3ccccc3)C(F)C2O)c(=O)[nH]c1=O (centres undefined) | > 1000 | > 1000 | inactive | – | – | – |
| Cc1cn([C@@H]2O[C@H](COC(c3ccccc3)(c3ccccc3)c3ccccc3)[C@@H](OS(C)(=O)=O)[C@@H]2F)c(=O)[nH]c1=O | > 1000 | > 1000 | inactive | – | – | – |
| CC(=O)OCC1OC(n2cc(C)c(=O)[nH]c2=O)CC1F (centres undefined) | > 1000 | > 1000 | inactive | – | – | – |
| Cc1cn2c(nc1=O)O[C@@H]1[C@H](F)[C@H]2O[C@@H]1COC(=O)c1ccccc1 | > 1000 | > 1000 | inactive | – | – | – |
| Cc1cn([C@@H]2O[C@H](CO)C=C2F)c(=O)[nH]c1=O | > 1000 | > 1000 | inactive | – | – | – |
| Cc1cn(C2OC(COC(=O)c3ccccc3)C(F)C2F)c(=O)[nH]c1=S (centres undefined) | > 1000 | > 1000 | inactive | – | – | – |
| Cc1cn([C@@H]2O[C@H](COC(c3ccccc3)(c3ccccc3)c3ccccc3)[C@H](O)[C@H]2F)c(=O)[nH]c1=O | > 1000 | > 1000 | inactive | – | – | – |
| Cc1cn([C@@H]2O[C@H](CO)[C@@H](F)[C@H]2N=[N+]=[N-])c(=O)[nH]c1=O | > 1000 | > 1000 | inactive | – | – | – |
| Nc1ccn([C@@H]2O[C@H](CO)C[C@@H]2F)c(=O)n1 | – | – | – | Active | – | – |
| Cc1cn([C@@H]2O[C@H](CO)[C@@H](OC(c3ccccc3)(c3ccccc3)c3ccccc3)[C@H]2OC(c2ccccc2)(c2ccccc2)c2ccccc2)c(=O)[nH]c1=O | > 1000 | > 1000 | – | – | – | inactive |
| Cc1cn([C@@H]2O[C@H](CO)C[C@H]2F)c(=O)[nH]c1=O | > 1000 | > 1000 | inactive | – | – | – |
| Cc1cn(C2OC(COC(c3ccccc3)(c3ccccc3)c3ccccc3)CC2F)c(=O)nc1-n1cncn1 (centres undefined) | > 1000 | > 1000 | inactive | – | – | – |
| Cc1cn([C@@H]2O[C@H](COC(c3ccccc3)(c3ccccc3)c3ccccc3)[C@H](O)[C@H]2N=[N+]=[N-])c(=O)[nH]c1=O | > 1000 | > 1000 | inactive | – | – | – |

Reference: ChEMBL document CHEMBL1125694, “Fluorinated sugar analogues of potential anti-HIV-1 nucleosides” (J Med Chem, 1991)
